Measured values taken from ChEMBL document CHEMBL1136990, “Design of HIV-1 protease inhibitors with pyrrolidinones and oxazolidinones as novel P1'-ligands to enhance backbone-binding interactions with protease: synthesis, biological evaluation, and protein-ligand X-ray studies” (J Med Chem, 2009).

What was measured:
[1] = system: Human immunodeficiency virus 1; experiment: Antiviral activity against wild type HIV1 isolate ERS104pre infected in PHA-stimulated PBMC assessed as inhibition of p24 […] protein; assay type: functional, organism-based; conditions: Human immunodeficiency virus 1, isolate ERS104pre
How it was run: (§1)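 Clinical HIV-1 isolates were tested in PHA-stimulated peripheral blood mononuclear cells as targets, with inhibition of p24 Gag protein production as the end point. Each value was determined in duplicate or triplicate and derived from three independent experiments.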

[2] = system: Human immunodeficiency virus 1; experiment: Antiviral activity against multidrug-resistant HIV1 isolate TM infected in PHA-stimulated PBMC assessed as inhibition of p24 […] protein; assay type: functional, organism-based; conditions: Human immunodeficiency virus 1, isolate TM; how it was run: as §1
[3] = system: Human immunodeficiency virus 1; experiment: Antiviral activity against multidrug-resistant HIV1 isolate MM infected in PHA-stimulated PBMC assessed as inhibition of p24 […] protein; assay type: functional, organism-based; conditions: Human immunodeficiency virus 1, isolate MM; how it was run: as §1
[4] = system: Human immunodeficiency virus 1; experiment: Antiviral activity against multidrug-resistant HIV1 isolate C infected in PHA-stimulated PBMC assessed as inhibition of p24 […] protein; assay type: functional, organism-based; conditions: Human immunodeficiency virus 1, isolate C; how it was run: as §1
[5] = system: Human immunodeficiency virus 1; experiment: Antiviral activity against multidrug-resistant HIV1 isolate G infected in PHA-stimulated PBMC assessed as inhibition of p24 […] protein; assay type: functional, organism-based; conditions: Human immunodeficiency virus 1, isolate G; how it was run: as §1
[6] = system: Human immunodeficiency virus 1; experiment: Ratio of EC50 for multidrug-resistant HIV1 isolate TM to EC50 for wild type HIV1 isolate ERS104pre; assay type: functional
How it was run: (§2)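 Fold change is the EC50 against each multidrug-resistant isolate divided by the EC50 against HIV-1ERS104pre. EC50s came from PHA-stimulated PBMC with a p24 Gag production end point, run in duplicate or triplicate across three independent experiments.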

[7] = system: Human immunodeficiency virus 1; experiment: Ratio of EC50 for multidrug-resistant HIV1 isolate MM to EC50 for wild type HIV1 isolate ERS104pre; assay type: functional; how it was run: as §2
[8] = system: Human immunodeficiency virus 1; experiment: Ratio of EC50 for multidrug-resistant HIV1 isolate C to EC50 for wild type HIV1 isolate ERS104pre; assay type: functional; how it was run: as §2
[9] = system: Human immunodeficiency virus 1; experiment: Ratio of EC50 for multidrug-resistant HIV1 isolate G to EC50 for wild type HIV1 isolate ERS104pre; assay type: functional; how it was run: as §2
[10] = Inhibition of HIV protease by fluorescence energy transfer assay; design: species or system Human immunodeficiency virus
[11] = system: Human immunodeficiency virus 1; experiment: Antiviral activity against HIV1 LAI in human MT2 cells by MTT assay; assay type: functional, organism-based; conditions: Human immunodeficiency virus 1, LAI
[12] = system: Human immunodeficiency virus 1; experiment: Antiviral activity against saquinavir-resistant HIV1 NL4-3; assay type: functional, organism-based; conditions: Human immunodeficiency virus 1, NL4-3
[13] = system: Human immunodeficiency virus 1; experiment: Antiviral activity against amprenavir-resistant HIV1 NL4-3; assay type: functional, organism-based; conditions: Human immunodeficiency virus 1, NL4-3
[14] = system: Human immunodeficiency virus 1; experiment: Antiviral activity against indinavir-resistant HIV1 NL4-3; assay type: functional, organism-based; conditions: Human immunodeficiency virus 1, NL4-3
[15] = system: Human immunodeficiency virus 1; experiment: Antiviral activity against nelfinavir-resistant HIV1 NL4-3; assay type: functional, organism-based; conditions: Human immunodeficiency virus 1, NL4-3
[16] = system: Human immunodeficiency virus 1; experiment: Antiviral activity against ritonavir-resistant HIV1 NL4-3; assay type: functional, organism-based; conditions: Human immunodeficiency virus 1, NL4-3
[17] = system: Human immunodeficiency virus 1; experiment: Antiviral activity against lopinavir-resistant HIV1 NL4-3; assay type: functional, organism-based; conditions: Human immunodeficiency virus 1, NL4-3
[18] = system: Human immunodeficiency virus 1; experiment: Antiviral activity against atazanavir-resistant HIV1 NL4-3; assay type: functional, organism-based; conditions: Human immunodeficiency virus 1, NL4-3

CC(C)CN(C[C@@H](O)[C@H](Cc1ccccc1)NC(=O)O[C@H]1CCOC1)S(=O)(=O)c1ccc(N)cc1
EC50 [1]: 25 nM | EC50 [2]: 250 nM | EC50 [3]: 320 nM | EC50 [4]: 350 nM | EC50 [5]: 330 nM | Ratio EC50 [6]: 10 | Ratio EC50 [7]: 13 | Ratio EC50 [8]: 14 | Ratio EC50 [9]: 13

Nc1ccc(S(=O)(=O)N(C[C@@H]2CCC(=O)N2)C[C@@H](O)[C@H](Cc2ccccc2)NC(=O)O[C@H]2CO[C@H]3OCC[C@H]32)cc1
Ki [10]: 0.28 nM

Nc1ccc(S(=O)(=O)N(C[C@@H]2COC(=O)N2)C[C@@H](O)[C@H](Cc2ccccc2)NC(=O)O[C@H]2CO[C@H]3OCC[C@H]32)cc1
Ki [10]: 0.31 nM

Nc1ccc(S(=O)(=O)N(C[C@H]2CCC(=O)N2)C[C@@H](O)[C@H](Cc2ccccc2)NC(=O)O[C@@H]2C[C@@H]3CCO[C@@H]3C2)cc1
Ki [10]: 0.31 nM | IC50 [11]: 600 nM

COc1ccc(S(=O)(=O)N(C[C@H]2COC(=O)N2)C[C@@H](O)[C@H](Cc2ccccc2)NC(=O)O[C@H]2CO[C@H]3OCC[C@H]32)cc1
Ki [10]: 0.035 nM | IC50 [11]: 310 nM

Nc1ccc(S(=O)(=O)N(C[C@H]2CCC(=O)N2)C[C@@H](O)[C@H](Cc2ccccc2)NC(=O)O[C@H]2CO[C@H]3OCC[C@H]32)cc1
Ki [10]: 0.85 nM | IC50 [11]: > 1000 nM

COc1ccc(S(=O)(=O)N(C[C@H]2CCC(=O)N2)C[C@@H](O)[C@H](Cc2ccccc2)NC(=O)O[C@@H]2C[C@@H]3CCO[C@@H]3C2)cc1
IC50 [11]: 26 nM | EC50 [1]: 28 nM | EC50 [2]: 29 nM | EC50 [3]: 42 nM | EC50 [4]: 23 nM | EC50 [5]: 27 nM | Ratio EC50 [6]: 1 | Ratio EC50 [7]: 2 | Ratio EC50 [8]: 1 | Ratio EC50 [9]: 1 | EC50 [12]: 36 nM | EC50 [13]: 36 nM | EC50 [14]: 36 nM | EC50 [15]: 36 nM | EC50 [16]: 36 nM | EC50 [17]: 36 nM | EC50 [18]: 36 nM

COc1ccc(S(=O)(=O)N(C[C@@H]2CCC(=O)N2)C[C@@H](O)[C@H](Cc2ccccc2)NC(=O)O[C@@H]2C[C@@H]3CCO[C@@H]3C2)cc1
Ki [10]: 0.31 nM | IC50 [11]: 230 nM

COc1ccc(S(=O)(=O)N(C[C@@H]2CCC(=O)N2)C[C@@H](O)[C@H](Cc2ccccc2)NC(=O)O[C@H]2CO[C@H]3OCC[C@H]32)cc1
Ki [10]: 0.85 nM | IC50 [11]: 480 nM

COc1ccc(S(=O)(=O)N(C[C@H]2CCC(=O)N2)C[C@@H](O)[C@H](Cc2ccccc2)NC(=O)O[C@H]2CO[C@H]3OCC[C@H]32)cc1
Ki [10]: 0.12 nM | IC50 [11]: 250 nM

Nc1ccc(S(=O)(=O)N(C[C@H]2COC(=O)N2)C[C@@H](O)[C@H](Cc2ccccc2)NC(=O)O[C@H]2CO[C@H]3OCC[C@H]32)cc1
Ki [10]: 0.24 nM | IC50 [11]: > 1000 nM

Nc1ccc(S(=O)(=O)N(C[C@@H]2CCC(=O)N2)C[C@@H](O)[C@H](Cc2ccccc2)NC(=O)O[C@@H]2C[C@@H]3CCO[C@@H]3C2)cc1
Ki [10]: 1.27 nM | IC50 [11]: > 1000 nM

COc1ccc(S(=O)(=O)N(C[C@@H]2COC(=O)N2)C[C@@H](O)[C@H](Cc2ccccc2)NC(=O)O[C@H]2CO[C@H]3OCC[C@H]32)cc1
Ki [10]: 0.28 nM | IC50 [11]: 480 nM

CC(C)(C)NC(=O)[C@@H]1CN(Cc2cccnc2)CCN1C[C@@H](O)C[C@@H](Cc1ccccc1)C(=O)N[C@H]1c2ccccc2C[C@H]1O.O
EC50 [1]: 28 nM | EC50 [2]: > 1000 nM | EC50 [3]: > 1000 nM | EC50 [4]: > 1000 nM | EC50 [5]: 290 nM | Ratio EC50 [6]: >36 | Ratio EC50 [7]: >36 | Ratio EC50 [8]: >36 | Ratio EC50 [9]: 10
